Screening data from PubChem BioAssay.
Most compounds without a hit are left out; they make up all but 4.4% or so of the library.
EBI2 block: antagonists of human EBI2 receptor; inhibition, % at 5 µM; actives 0.81% (n = 360,000); EBI2 beta-arrestin recruitment, luminescence, 7a,25-OHC stimulated; P32249; in the data active means inhibition above about 38%;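 further: enzyme fragment complementation signal reports receptor beta-arrestin coupling in cells; 0% = agonist plus DMSO wells and 100% = wells without agonist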
Target sequence (P32249 whole entry, looked up, the tested form may be a part): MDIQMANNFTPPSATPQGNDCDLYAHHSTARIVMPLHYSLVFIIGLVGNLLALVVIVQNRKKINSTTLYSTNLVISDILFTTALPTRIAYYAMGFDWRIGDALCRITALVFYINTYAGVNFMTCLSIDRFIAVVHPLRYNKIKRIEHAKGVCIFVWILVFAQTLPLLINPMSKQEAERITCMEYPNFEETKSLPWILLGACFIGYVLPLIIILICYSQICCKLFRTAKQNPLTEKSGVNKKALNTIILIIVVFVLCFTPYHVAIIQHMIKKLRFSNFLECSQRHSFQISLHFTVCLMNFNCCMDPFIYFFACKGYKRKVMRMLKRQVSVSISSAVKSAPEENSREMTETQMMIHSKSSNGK
MPTP inh: inhibitors of mitochondrial permeability transition pore. isolated mouse mitochondria, Ca2+ swelling absorbance, 30 min. inhibition, % at 10 µM. actives 1.4% (n = 360,000). AID 602449;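 active means inhibition of 50% or more, scaled per plate between neutral and stimulator controls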;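 further: 0% = DMSO wells given calcium and 100% = 1 mM EGTA wells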
NR3A LBD binder: NR3A (human) ligand-binding domain modulation; actives 2.5% (n = 340,000); Tm shift relative to glycine control, % at 25 µM; AID 1259313; NR3A LBD differential scanning fluorimetry, Tm shift; 0% = protein alone, 100% = glycine-bound protein;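 active means melting temperature shift of at least 10% of the positive control shift, at one fixed dose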
SENP1 FRET inh: SENP1 (human) catalytic domain inhibition; Q9P0U3; recombinant SENP1 catalytic domain, CyPet-SUMO1-YPet FRET cleavage; inhibition, % at 10 µM; actives 0.21% (n = 360,000);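 active means inhibition at least 30% at 10 µM, raw YFP signal under a set limit, fluorescence ratio 0.5 to 1.5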;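 further: 0% = enzyme with DMSO and 100% = no enzyme wells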
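System: Recombinant human SENP1 catalytic domain, His6-tagged | Incubation: Enzyme reaction for 50 min at room temperature, dark | Medium: Tris pH 8 with BME, BSA, NP40 and catalase | Also added: 25 nM SUMO1 FRET substrate | Compound: 10 µM single point, 0.5% DMSO | Measured by: FRET fluorescence in CFP and YFP emission channels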
The depositor's hits bear a star.

`CC(=O)c1cccc(NC(=O)Nc2ccccc2)c1` gave EBI2 block 3, MPTP inh 1, NR3A LBD binder -11 and SENP1 FRET inh 3.
Screening COc1ccc2oc(=O)c(-c3csc(Nc4ccc(O)cc4)n3)cc2c1 returned EBI2 block 31, MPTP inh 1, NR3A LBD binder 11* and SENP1 FRET inh 19.
`C=CCNC(=S)N/N=C/c1ccc(-c2ccc(OC)cc2)o1` gave EBI2 block 4, MPTP inh -2, NR3A LBD binder -6 and SENP1 FRET inh -13.
CO/N=C/C(NC(=O)c1ccc(C(F)(F)F)cc1)C(=O)OC (stereo unspecified) was read as EBI2 block -7, MPTP inh 0, NR3A LBD binder 0 and SENP1 FRET inh -2.
Screening CCc1cc2cc(C)c(C)cc2nc1SCC(=O)NNC(=O)c1ccco1 returned EBI2 block 0, MPTP inh 0, NR3A LBD binder 13* and SENP1 FRET inh 0.
`CCCOC(=O)c1c(-c2ccc(OC)cc2)oc2ccc(-c3ccc(OC)nc3)cc12` gave EBI2 block 12, MPTP inh 1, NR3A LBD binder 15* and SENP1 FRET inh 0.
O=C(NCc1ccc(Cl)cc1)C1CCN(S(=O)(=O)N2CCOCC2)CC1 was read as EBI2 block 15, MPTP inh 2, NR3A LBD binder -4 and SENP1 FRET inh 4.
For O=C(CSc1nnc(-c2ccc3c(c2)OCO3)n1-c1ccccc1)c1ccccc1 the results were EBI2 block 3, MPTP inh 3, NR3A LBD binder 16* and SENP1 FRET inh 0.
CS(=O)(=O)N(CC(=O)Nc1ccc(CC#N)cc1)c1ccc(C23CC4CC(CC(C4)C2)C3)cc1 was read as EBI2 block 1, MPTP inh 6, NR3A LBD binder 26* and SENP1 FRET inh 1.
`O=C(Nc1ccc(Cl)cc1)Nc1cccc2nsnc12` gave EBI2 block -2, MPTP inh 35, NR3A LBD binder 21* and SENP1 FRET inh -27.
Cn1c(SCC(=O)Nc2cc(Cl)cc(Cl)c2)nnc1-c1ccc2nonc2c1 was read as EBI2 block 1, MPTP inh 6, NR3A LBD binder 45* and SENP1 FRET inh 2.
For COc1ccc(NC(=O)c2ccc(NC(=O)CSc3nc(N)cc(=O)[nH]3)cc2)cc1 the results were EBI2 block 7, MPTP inh 0, NR3A LBD binder 11* and SENP1 FRET inh 3.
CC(=NNC(=S)N1CCCCC1)c1cccc(C)n1 was read as EBI2 block 2, MPTP inh 0, NR3A LBD binder 0 and SENP1 FRET inh 2.
CN1CCN(c2ccccc2/C=N/NC(=O)c2cccnc2)CC1 was read as EBI2 block -1, MPTP inh 0, NR3A LBD binder 2 and SENP1 FRET inh 3.
For CCOC(=O)C1=CCN(S(=O)(=O)c2ccc(C)cc2)C1c1ccc(C(C)C)cc1 (stereo unspecified) the results were EBI2 block 11, MPTP inh 2 and SENP1 FRET inh 4.
Screening COC(=O)c1ccccc1CSc1nsc(/C=C/N(C)C)c1C#N returned EBI2 block -5, MPTP inh 1, NR3A LBD binder 16* and SENP1 FRET inh 6.
O=C(Nc1cccc(O)c1)c1ccc(NC(=O)c2cccs2)cc1 was read as EBI2 block -3, MPTP inh 1, NR3A LBD binder 37* and SENP1 FRET inh -41.
CN1CC[C@@H]2C(=O)N3CCc4ccc(Br)cc4[C@@H]3C[C@@H]21 was read as EBI2 block 1, MPTP inh -2, NR3A LBD binder -1 and SENP1 FRET inh -16.
`COc1ccc(/C=C/C(=O)O)cc1` gave EBI2 block 1, MPTP inh 0, NR3A LBD binder 0 and SENP1 FRET inh -1.
For O=C(Nc1ccc(S(=O)(=O)N2CCOCC2)cc1)c1ccc([N+](=O)[O-])s1 the results were EBI2 block -49, MPTP inh 1, NR3A LBD binder 29* and SENP1 FRET inh -1.
Screening CCCC(C(=O)NCc1ccc(OC)cc1)N(Cc1ccco1)C(=O)c1snc(C(N)=O)c1N (stereo unspecified) returned EBI2 block 7, MPTP inh 0, NR3A LBD binder 14* and SENP1 FRET inh -8.
`Oc1ccccc1/C=N/NC(=S)NCCc1ccccc1` gave EBI2 block 0, MPTP inh 2, NR3A LBD binder 28* and SENP1 FRET inh -105.
